Screening results deposited in PubChem by Johns Hopkins Ion Channel Center.
MrgX1 allo act: allosterically activates human MrgX1 receptor signaling; Q96LB2; B-score at 10 µM; hit rate 0.63% among 310,000; AID 588675; MrgX1-HEK293, Fluo-4 calcium flux, FDSS; hits give high values;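 active = plate-corrected calcium response at least 3 library SD above typical, normal starting fluorescence, not activating the receptor alone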;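 note: compound read alongside a low EC10 to EC30 dose of BAM8-22 agonist; peak minus trough fluorescence over baseline measured at the second addition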
Target sequence (Q96LB2 whole entry, looked up): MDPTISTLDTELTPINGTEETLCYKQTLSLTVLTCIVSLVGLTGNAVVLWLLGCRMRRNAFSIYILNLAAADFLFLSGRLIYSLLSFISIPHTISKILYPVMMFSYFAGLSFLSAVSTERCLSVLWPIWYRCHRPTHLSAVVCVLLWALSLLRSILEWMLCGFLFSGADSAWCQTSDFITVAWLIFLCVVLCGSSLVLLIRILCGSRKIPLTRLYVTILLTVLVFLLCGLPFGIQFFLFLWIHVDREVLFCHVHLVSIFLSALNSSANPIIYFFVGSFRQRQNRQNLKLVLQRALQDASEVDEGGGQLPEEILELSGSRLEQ
MrgX1 agonist: agonists of human MrgX1 receptor; MrgX1-HEK293 cells, Fluo-4 calcium fluorescence, agonist mode; hits give high values; B-score at 10 µM; hit rate 0.44% among 310,000; AID 588627;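 active = calcium response B-score plate-corrected fluorescence ratio at least 3 library SD, with starting fluorescence B-score inside 5 SD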
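Test system: HEK293 cells stably expressing human MrgX1 receptor; Input: fifteen thousand cells per well; Dosing: compound delivered in addition one of three; Schedule: overnight seeding, then 1 h dark dye loading; Technique: Fluo-4 NW calcium fluorescence; Measure: B-scored fluorescence response ratio; Controls: positive and negative controls per plate.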
MrgX1 antag: blocks BAM8-22 activation of human MrgX1 receptor. B-score at 10 µM. MRGX1-HEK293 calcium flux, Fluo-4, BAM8-22 antagonism; hits give low values. hit rate 1.3% among 310,000. Q96LB2. AID 588676;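 active = calcium-response B-score plate-corrected more than 3 library SD below zero, starting fluorescence within 5 deviations, no agonist response on first addition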;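 note: peak minus trough fluorescence over baseline after final BAM8-22 challenge near maximal dose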
RGS4 block: inhibitors of human RGS4; B-score at 10 µM; HEK293 M3R/RGS4 inducible, Fluo-4 calcium flux; hits give high values; triggered by carbachol at its EC20; hit rate 0.45% among 310,000; P49798;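 active = B-score, a plate-corrected calcium signal, over three deviations above library mean, with baseline fluorescence within five deviations of library mean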;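 note: RGS4 expression induced by doxycycline in cells with stable M3 receptor; B-score is computed from the integrated fluorescence ratio over baseline after carbachol; higher B-score means a larger calcium signal and so more RGS4 inhibition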
Target sequence (P49798 whole entry, looked up): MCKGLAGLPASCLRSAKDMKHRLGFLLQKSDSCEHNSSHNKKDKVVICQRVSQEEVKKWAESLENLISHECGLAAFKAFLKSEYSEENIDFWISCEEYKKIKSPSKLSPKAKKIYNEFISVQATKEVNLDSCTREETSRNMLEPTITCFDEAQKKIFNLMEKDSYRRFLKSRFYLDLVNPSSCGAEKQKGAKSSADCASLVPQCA
RGS4 act: RGS4 potentiation or activation; HEK293 M3R/inducible RGS4, carbachol calcium flux Fluo4; hits give low values; B-score at 10 µM; hit rate 0.92% among 310,000; AID 463111;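 active = B-score of the integrated calcium signal more than 4 SD below the library mean, with starting fluorescence not abnormally high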;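 note: negative B-score means reduced calcium response which marks RGS4 activation or potentiation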
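Assay system: Inducible-RGS4 HEK293 cells carrying M3 receptor | Schedule: Compound preincubation 20 min at room temperature before agonist | Signal: Kinetic calcium fluorescence imaging with Fluo4-AM dye, 2 µM | Read-out basis: B score from integrated fluorescence ratio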
RGS4 activ val: RGS4 activation, validation assay | shares compounds with RGS4 act | HEK293 M3R/RGS4 inducible, carbachol calcium flux Fluo4 | inhibition, % at 10 µM | hit rate 89% among 1,100;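 active = inhibition above 3 SD of the buffer control wells, cut at about 41% in these data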;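 note: signal is the integrated peak-minus-minimum Fluo4 fluorescence over baseline ratio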
M3R Ca counter: activity in cells without induced RGS4 expression. shares compounds with RGS4 act. HEK293 M3R non-induced RGS4, Fluo4 calcium flux; after carbachol challenge at its EC90. inhibition, % at 10 µM. hit rate 82% among 1,100;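 active = inhibition exceeding 3 SD of buffer-only control wells, cut at about 26% in these data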;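 note: percent drop in integrated peak-minus-baseline over baseline Fluo4 ratio after carbachol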
A number is an active result; . = inactive; / = no result given. This is a sample that favours compounds with a hit; in the whole collection about 3.5% have one here.

SMILES | MrgX1 allo act | MrgX1 agonist | MrgX1 antag | RGS4 block | RGS4 act | RGS4 activ val | M3R Ca counter
Nc1nonc1-c1nc2ccccc2n1CC(=O)NC1CCCC1 | . | . | . | . | . | / | /
CC1CCCN(CC(=O)Nc2ccc(S(=O)(=O)N3CCCC3)cc2)C1 (configuration not stated) | . | . | . | . | -9.22 | 85.0 | 40.8
COc1ccc(S(=O)(=O)NCc2nc3nc(C)cc(C)n3n2)cc1OC | . | . | . | . | . | / | /
Cc1cc(C)c2c(CN3CCN(Cc4ccc5c(c4)OCO5)CC3)cc(=O)oc2c1C | . | . | . | . | -7.7 | 76 | 28
CCn1c(C)c(C)c2cc(C(=O)Nc3cccc(Cl)c3)ccc21 | . | . | . | . | -7.7 | 61 | .
COc1ccccc1C(=O)NC(C(=O)NCCc1nc2ccccc2[nH]1)=C(C)C | . | . | . | . | . | / | /
CCOC(=O)C1(CC2CC2)CCN(Cc2ccc(C(=O)OC)cc2)CC1 | . | . | . | . | -8.7 | 93 | 49
CCOC(=O)c1c(-c2ccccc2)oc2ccc(O)c(CN3CCN(C)CC3)c12 | . | . | . | . | -8.1 | 69 | 49
Cc1nnc(N2CCC(C(=O)N3CCCCC3)CC2)c2nn(-c3ccc(Cl)cc3)c(C)c12 | . | . | . | . | . | / | /
O=C(NCc1ccncc1)c1ccccc1Nc1ccc(SC(F)F)cc1 | . | . | . | . | -8.9 | 92 | 85
Cc1ccccc1/C(N)=N/O | . | . | . | . | . | / | /
COc1ccc(-c2csc3ncnc(N4CCN(c5ccccc5)CC4)c23)cc1 | . | . | . | . | -8.3 | 88 | 84
CC(C)(c1ccccc1)c1ccc(OCCn2cnc3ccccc3c2=O)cc1 | . | . | . | . | -8.8 | 90 | 58
CCN1CCN(CCCNC(=O)c2ccc3c(Cl)c4c(nc3c2)CCCC4)CC1 | . | . | . | . | -8.6 | 82 | 50
CCCCCCCCOC(=O)C[N+](C)(C)C/C=C(/C)Cl | . | . | . | . | . | / | /
COc1cccc(-c2nc(N3CCCCC3)c3ccccc3n2)c1O | . | . | . | . | -8.8 | 92 | 91
CC(O)(C#CCN1CCCC1)c1ccccc1 (configuration not stated) | . | . | . | . | . | / | /
CCN(CC)CCNC(=O)c1cc2c(=O)n(CC)c3ccccc3c2s1 | . | . | . | . | -8.4 | 54 | 84
CN1CCN(C(=O)C2CCN(c3ncc(C(F)(F)F)cc3Cl)CC2)CC1 | . | . | . | . | -12.3 | 86.0 | 40.8
CCn1ccnc1CN(C)Cc1nc(CCC(C)C)no1 | . | . | . | . | . | / | /
Cc1c(Cl)cn2c(=O)cc(CN(C)Cc3nc4ccccc4c(=O)[nH]3)nc2c1Cl | . | . | . | . | . | / | /
CC(C)(CNc1ccc([N+](=O)[O-])cc1Cl)N1CCOCC1 | . | . | . | . | . | / | /
Cc1ccccc1C(=O)NC(=S)N(C)CCc1ccccn1 | . | . | . | . | . | / | /
CCN(CC)CCn1c(=N)n(CC(=O)c2ccc(Br)s2)c2ccccc21 | . | . | . | . | -7.8 | 58 | 84
Cc1ccc(S(=O)(=O)N2[C@@H](c3ccccc3)C(C(=O)O)=CC[C@H]2c2cccc(C)c2)cc1 | . | . | . | / | / | / | /
SMILES | MrgX1 allo act | MrgX1 agonist | MrgX1 antag | RGS4 block | RGS4 act | RGS4 activ val | M3R Ca counter
Cc1ccc(S(=O)(=O)Nc2cccc(C(=O)NCC(c3ccco3)N(C)C)c2)cc1F (configuration not stated) | . | . | . | . | -8.2 | 66 | 84
CC(C)(O)C#Cc1ccc(CN2CCN(C3CCCCC3)C(CCO)C2)s1 (configuration not stated) | . | . | . | . | -7.8 | 64 | 26
COc1ccc(C2=NS(=O)(=O)N(C)C(C(=O)NC3CCCCC3)=C2)cc1OC | . | . | . | . | . | / | /
CCSc1nc2sc3c(c2c(=O)n1-c1ccccc1)CCN(C(C)C)C3 | . | . | . | . | -7.9 | 64 | .
COc1cc(C2NC(=O)NC(O)(C(F)(F)F)C2C(=O)c2ccc(Cl)cc2)ccc1O (configuration not stated) | . | . | . | / | / | / | /
CCNc1nc(NC(C)(C)C)nc(SCC(N)=O)n1 | . | . | . | . | . | / | /
CCOC(=O)C1=C(CC)Nc2ccccc2N=C1NC(=O)c1ccc(S(=O)(=O)N2CCCC2)cc1 | . | . | . | . | . | / | /
CC(C)Cc1ccccc1O | . | . | . | . | . | / | /
N#CC(C#N)=c1ccc2c(c1)N1C3=C(CCCC3)CC3CCCCC31N=2 (configuration not stated) | . | . | . | . | -8.2 | 84 | 84
COc1ccc(C2CC(=O)C(C(c3ccc(O)cc3)C3C(=O)CC(c4ccc(OC)cc4)CC3=O)C(=O)C2)cc1 (configuration not stated) | . | . | . | . | . | / | /
CC(=O)N1CCOc2ccc(S(=O)(=O)N3CCC(C(=O)Nc4ccc(C)cc4C)CC3)cc21 | . | . | . | . | -8.6 | . | .
CCOc1ccc(S(=O)(=O)N2CCC(C(=O)NCc3ccco3)CC2)cc1C | . | . | . | . | . | / | /
CN1CCC(Oc2ccc(Sc3ccccc3)cc2)CC1 | . | . | . | . | -8.2 | 86 | 41
CCOC(=O)c1cnc2ccccc2c1NCc1ccco1 | . | . | . | . | -9.7 | 94 | 92
O=C(c1ccc(Cl)c(NC2=NC3CS(=O)(=O)CC3S2)c1)N1CCN(c2ccccc2)CC1 (configuration not stated) | . | . | . | . | . | / | /
CCCCn1c(-c2csc(C(C)C)c2)n[nH]c1=S | . | . | . | . | -9.7 | 92 | 60
CNc1ccc(C(O)(C(F)(F)F)C(F)(F)F)cc1C(O)(C(F)(F)F)C(F)(F)F | . | . | . | . | -8.2 | 90 | 69
CC(=O)Nc1nc(-c2cc([N+](=O)[O-])cs2)cs1 | . | . | . | . | . | / | /
Cc1cc2ccccc2n1CCNC(=O)C1CCCC1 | . | . | . | . | . | / | /
CN(C)CCNC(C(=O)Nc1cc(Cl)cc(Cl)c1)c1ccccc1 (configuration not stated) | . | . | . | . | -9.7 | 91 | 49
CSc1ccc(CNC(=O)CCn2ccc3cc(S(=O)(=O)N4CCCC4)ccc32)cc1 | . | . | . | . | . | / | /
Cc1sc(NC(=O)c2cc(-c3ccc(Cl)cc3)nc3ccccc23)c(C(N)=O)c1C | . | . | . | . | . | / | /
Cc1c(C(=O)N2CCN(c3ccccc3)CC2)sc2ncnc(N3CCN(c4ccccn4)CC3)c12 | . | . | . | . | -9.7 | 80 | 48
O=S(=O)(CCSc1ccc(C(F)(F)F)cn1)c1ccc(Cl)cc1 | . | . | . | . | . | / | /
Cc1oc2c(c(=O)c1C)C(=O)CC(c1ccccc1)C2 (configuration not stated) | . | . | . | . | . | / | /
